Shown are actives, neighbours in structure and some others; about 1.9% of the full set was active somewhere.
V-ATPase pHluor: regulators of yeast V-ATPase proton pumping, primary screen, pHLuorin cytosolic pH fluorescence | hit rate 0.37% among 350,000 | AID 504577, 2011 | response, % at 10 µM | S. cerevisiae; in the data active means response mostly above about 7.3%, no sharp cut-off; inactive means mostly below about 5.4%; further: actives read high
Rce1 inhib: yeast Rce1p protease inhibitors, primary screen, biochemical, fluorescence, cell-free homogeneous. CAAX prenyl protease 2 (Saccharomyces cerevisiae (strain ATCC 204508 / S288c)), Q03530. yeast membranes, quenched prenylated peptide cleavage fluorescence. AID 2563, 2010. calls only. hit rate 0.27% among 290,000;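 active means fall in fluorescence gain of 50% or more versus controls, with final raw signal at or below 3038400; inconclusive means same 50% fall but final raw signal above 3038400; inactive means fall in fluorescence gain under 50%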;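 further: plate controls were neutral control wells for no effect and wells lacking membranes for full effect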
Target sequence (Q03530 whole entry, looked up): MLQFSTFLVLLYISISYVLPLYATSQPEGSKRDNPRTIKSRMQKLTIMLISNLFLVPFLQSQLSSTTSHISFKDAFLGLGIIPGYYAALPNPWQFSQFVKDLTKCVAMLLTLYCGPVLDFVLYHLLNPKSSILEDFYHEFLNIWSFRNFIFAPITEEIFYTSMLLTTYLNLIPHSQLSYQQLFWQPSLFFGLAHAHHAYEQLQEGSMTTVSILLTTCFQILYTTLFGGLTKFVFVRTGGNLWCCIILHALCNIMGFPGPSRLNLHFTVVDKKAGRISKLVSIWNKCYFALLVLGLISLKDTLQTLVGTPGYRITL
MIN6 prolif: inducers of MIN6 beta-cell proliferation, primary screen, ATP luminescence, uHTS; hit rate 0.29% among 330,000; MIN6 cells proliferation, ATPlite luminescence, 48 h; cells starved in 0.2% serum; 100% = growth in 10% serum; proliferation, % at 10 µM;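 active means compounds whose signal lies at least 3.5 SD above the mean of all wells on their plate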;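 further: 0% = DMSO-treated cells in low-serum medium and 100% = 10% serum control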
proKLK7 act: proKLK7 zymogen activators, primary screen, biochemical, fluorescence intensity. purified proKLK7, EDANS-DABCYL substrate fluorescence; 100% is mature enzyme control, 0% vehicle. activation, % at 7 µM. hit rate 0.9% among 370,000;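 active means activation above the mean of all tested compounds plus 3 SD, computed per campaign excluding outliers beyond control limits, cut at about 13% in these data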
Target sequence (P49862 whole entry, looked up): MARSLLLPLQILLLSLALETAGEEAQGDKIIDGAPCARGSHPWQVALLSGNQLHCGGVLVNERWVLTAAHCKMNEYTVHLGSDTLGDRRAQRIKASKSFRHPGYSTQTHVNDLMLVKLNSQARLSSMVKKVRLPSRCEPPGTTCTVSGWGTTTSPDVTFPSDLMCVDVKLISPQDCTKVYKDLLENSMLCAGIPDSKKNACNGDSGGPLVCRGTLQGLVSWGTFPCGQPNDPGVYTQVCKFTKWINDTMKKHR
T cell HTS: modulators of CD8 T cell-vesicle binding, primary screen, mouse 2C CD8+ T cells, flow cytometry | hit rate 0.068% among 330,000 | 2C CD8+ T cell-vesicle binding; stronger effect = lower value | response (vesicle binding), % at 7 µM | AID 2052, 2009;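 active means response, share of CD8 T cells binding vesicles, and their 90th percentile fluorescence all below set limits, cut at about 80% in these data, passing the limit was not always enough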;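 further: values below 100% mean blocked vesicle binding to the CD8+ T cells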
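Test system: purified 2C TCR transgenic mouse naive CD8+ T cells. Probe or stimulus: QL9-peptide-loaded Drosophila micro-vesicles bearing Ld, ICAM-1 and B7-1. Incubation: binding step 1.5 h, 37 °C, antibody labelling 20 min, ice. Measured by: flow cytometry of vesicle-bound cells.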
Yeast superoxide: reduction of superoxide in aged yeast, primary screen, HTS. AID 2690, 2010. hit rate 0.18% among 330,000. superoxide response (% of plate mean), % at 10 µM. S. cerevisiae aged cells, superoxide DHE fluorescence; stronger effect = lower value;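 active means superoxide response under a set limit, about three screen SD below normal, cut at about 65% in these data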;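 further: yeast aged for seven days with compound at 30 °C before DHE staining; 100% = average MFI of all compound-treated wells on the plate with controls excluded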
KLK7 act conf: proKLK7 zymogen activators, confirmation, biochemical, fluorescence intensity, triplicate. shares compounds with proKLK7 act. purified proKLK7, EDANS-DABCYL substrate fluorescence; scaled: vehicle 0, mature enzyme 100. activation, % at 7 µM. hit rate 68% among 3,200. AID 686949, 2013;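 active means activation, as change over the incubation, above the mean of all tested compounds plus 3 SD, cut at about 13% in these data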
EDANS interfere: EDANS-DABCYL substrate optical interference, artefact control for kallikrein-7 zymogen activator project, biochemical, fluorescence intensity, high throughput; shares compounds with proKLK7 act; no enzyme, 4 h; solvent 0%, active enzyme control 100%; activation, % at 7 µM; hit rate 80% among 3,200; AID 686952, 2013;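 active means activation above the all-compound mean plus 3 SD, ignoring values outside control-based bounds, cut at about 4.8% in these data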;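 further: value is the 4 h activation minus the activation read at time zero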
* hit, by the source's call; i = inactive; u = inconclusive; x = no result given; + = active, no number.

SMILES	V-ATPase pHluor	Rce1 inhib	MIN6 prolif	proKLK7 act	T cell HTS	Yeast superoxide	KLK7 act conf	EDANS interfere
O=C(NCC1CCCO1)c1cc2nc(-c3ccco3)cc(C(F)(F)Cl)n2n1 (stereo unspecified)	-1	i	-1	1	399	83	x	x
COc1ccc(-c2nnc(SCC(=O)N3CCN(c4ccccc4)CC3)o2)cc1OC	3	i	1	1	76	85	x	x
CN1CCN(CC(=O)Nc2c(C(=O)C3CC3)oc3ccccc23)CC1	-2	i	-1	0	668	100	x	x
O=C(Nc1nc2nccc(-c3ccccc3)n2n1)C(Cl)(Cl)Cl	-3	i	-2	39*	0	104	47*	46*
COc1ccc(Cn2ccnc2SCC(=O)NC2CCCC2)cc1	1	i	-1	0	467	100	x	x
NC(=O)c1c(NC(=O)c2ccccc2)sc2c1CCC2	-5	i	-2	90*	213	103	2	2
Cc1nn(-c2ccccc2)c(C)c1C(=O)OCC(=O)Nc1cccc(S(N)(=O)=O)c1	0	x	-3	0	794	85	x	x
COc1ccc(-c2cc3ccc(OCC(C)=O)cc3oc2=O)cc1	-10	i	-3	27*	582	96	-7	-4
COc1ccc(O)c(C(=O)c2cnn(C(=O)c3cc(C)oc3C)c2)c1	3	i	-3	40*	430	95	174*	144*
Cc1nc2nc(-c3cccs3)cn2nc1C	-5	i	-3	68*	144	95	68*	66*
CN(C)c1ccc(C(C(=O)NCC2CCCO2)N(Cc2ccccc2)C(=O)c2snc(C(N)=O)c2N)cc1 (stereo unspecified)	4	i	8.8*	0	422	84	x	x
Cn1ncc(SCc2ccccc2)c(Cl)c1=O	7	x	0	0	238	92	x	x
CCc1cc(=O)oc2c(CNCc3c(F)cccc3Cl)c(O)ccc12	-1	u	3	30*	386	95	41*	57*
CCCCCCCCN1C(=O)[C@@H](CC(=O)NCCc2ccccc2OC)C[C@@]2(C(=O)OC)C1=C[C@H](C1CCCC1)O[C@@H]2C	x	x	x	-1	x	x	x	x
Cc1ccc(-n2c(SCC(=O)c3ccccc3Br)nnc2-c2ccncc2)cc1	x	x	x	0	x	x	x	x
COc1ccc(NC(=O)c2cc(-c3ccco3)nc3ccccc23)cc1	1	i	-3	15*	259	95	14*	20*
CCNC(=S)N1CCc2cc(OC)c(OC)cc2C1COc1ccccc1OC (stereo unspecified)	1	i	2	58*	279	122	30*	36*
O=C(c1cccc(S(=O)(=O)Nc2ccc(Br)cc2)c1)N1CCC1	-2	i	0	0	388	100	x	x
COc1ccc(/C=C2\CCc3c2nc2ccccc2c3C(=O)O)cc1OC	-62	i	-5	16*	540	103	55*	65*
N=c1c(C(=O)NC2CCCC2)cc2c(=O)n3ccccc3nc2n1C1CCCC1	1	i	-1	50*	308	102	-32	-32
Cc1cc(-c2nnc(SCC(=O)Nc3ccccc3C)n2N)n[nH]1	4	i	-3	-1	170	96	x	x
Cc1cc[n+](CC[n+]2ccc(C)cc2)cc1	-1	i	-1	0	705	99	x	x
COC(=O)c1ccc2nc(-c3ccc(Cl)cc3)c(Cc3ccccc3)n2c1	x	x	x	-1	x	x	x	x
CCCCCn1c(=NC(=O)c2ccco2)c(C(=O)OCC)cc2c(=O)n3ccccc3nc21	0	i	7	24*	375	99	33*	38*
N#Cc1c(C(F)(F)F)cc(-c2ccc(F)cc2)[nH]c1=O	-3	i	-3	8	186	109	x	x
SMILES	V-ATPase pHluor	Rce1 inhib	MIN6 prolif	proKLK7 act	T cell HTS	Yeast superoxide	KLK7 act conf	EDANS interfere
O[C@H](COc1ccc(F)cc1)CN1CCC(C(O)(c2ccccc2)c2ccccc2)CC1	x	x	x	0	x	x	x	x
COc1ccc(NC(=O)N(C)C[C@H]2OCc3cnnn3CCCC(=O)N([C@H](C)CO)C[C@@H]2C)cc1	3	x	x	0	x	x	x	x
CCOc1ccc(/C=C/C(=O)N(C)CC(=O)Nc2cccc(F)c2)cc1OCC	1	i	0	106*	397	89	-10	-10
C=C(C)CSc1nc2sc(C)c(C)c2c(=O)n1C	x	x	x	0	x	x	x	x
O=C(c1cc(C2CC2)on1)N(C1CCCCC1)C1CCCCC1	x	x	x	0	x	x	x	x
CC(=O)Nc1ccc(NC(=O)/C=C/c2ccc3c(c2)OCO3)cc1	-2	i	2	19*	120	99	10	22*
CN1CCN(C(=O)c2cc3c(=O)n4ccccc4nc3s2)CC1	0	i	2	48*	500	95	70*	71*
CCOC(=O)c1[nH]c2ccccc2c1N=CN(C)C	3	i	4	0	221	113	x	x
Cc1cc2c(C)cc(=O)oc2c2c1NCCC2	3	i	-2	68*	120	88	62*	63*
COc1cccc2[nH]c3c(Cl)ncnc3c12	0	i	0	17*	500	106	32*	31*
COc1ccc(-c2oc3c4c2C(=O)OCCOC4CCC3)cc1 (stereo unspecified)	x	x	x	15*	x	x	7	7.8*
CC(=O)OC[C@]12CC[C@H]3[C@@](C)(CC[C@H]4C(C)(C)CCC[C@]34C)[C@@H]1C[C@H](C1=CC(=O)O[C@H]1OC(C)=O)O2	x	x	-6	x	272	110	x	x
CCc1c(C)nc2c(-c3ccccc3OC)c(C)[nH]n2c1=O	4	x	-4	-1	249	95	x	x
O=C(O)CCc1nn2c3ccccc3n(CCN3CCCCC3)c2nc1=O	7	i	4	46*	827	121	8	11*
COc1ccc(N(CC(=O)NCc2ccc(F)cc2)C(=O)c2snc(C(N)=O)c2N)cc1OC	0	x	0	15*	388	97	5	4
CCN(CC)CCn1c2ccccc2c2cnc(N)c(C#N)c21	3	i	0	18*	436	111	7	3
